“And” between values parts separate entries of the source, which are not always exact repeats. Equal entries are not always repeated. Where two headings read alike, the source gives them in different places.
Experiments:
MAGL [1] = assay: [18F]T-401 PET after JW642 pretreatment; assay type: in vivo, rhesus monkey (Macaca mulatta)
MAGL [2] = target: T1, MAGL (Macaca mulatta, UniProt H9ESL3); assay: In vivo Scatchard plot analysis of baseline [18F]T-401 PET data; design: species or system rhesus monkey
T1 sequence (H9ESL3 1-303): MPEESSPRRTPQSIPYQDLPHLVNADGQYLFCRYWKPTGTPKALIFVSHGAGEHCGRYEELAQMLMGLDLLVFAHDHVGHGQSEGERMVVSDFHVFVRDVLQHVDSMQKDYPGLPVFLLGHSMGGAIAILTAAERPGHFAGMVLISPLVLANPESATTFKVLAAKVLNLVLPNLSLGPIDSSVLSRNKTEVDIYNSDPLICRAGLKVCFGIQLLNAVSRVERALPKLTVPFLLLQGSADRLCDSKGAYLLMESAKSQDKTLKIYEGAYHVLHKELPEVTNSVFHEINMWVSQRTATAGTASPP
In short: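 Three male rhesus monkeys (5–7 kg) were given ketamine 10 mg/kg i.m., then intubated and kept on 1–2% isoflurane, with a heating pad. After a 68Ge–68Ga transmission scan, a 120 min 3D list-mode emission scan began at i.v. radioligand injection (356 ± 50 MBq, 343 ± 68 GBq/μmol). Baseline data were analysed by Scatchard plot to give KD and Bmax in representative ROIs.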

MAGL [3] = assay type: in vivo, rhesus monkey (Macaca mulatta); settings: baseline; for VT mean: mean of three monkeys; for VT: M187
[4] = Radiometabolite analysis of [18F]T-401 in arterial plasma; assay type: in vivo, rhesus monkey; settings: 30 min after injection; baseline and JW642 blockade
In short: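 Anaesthetised monkeys had 24 serial saphenous-artery samples taken over the 120 min scan. Plasma was separated at 15000 × g, 3 min, 4 °C. Samples from 2, 5, 10, 30, 60, 90 and 120 min went to HPLC (Atlantis T3, acetonitrile/H2O 40/60, 1.0 mL/min, 254 nm). Decay-corrected parent-to-total radioactivity came from peak areas. Blockade used i.v. test compound 0.01–0.3 mg/kg, 5 min before the radioligand, in one monkey.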

| EC50, plasma JW642 concentration inducing 50% occupancy of MAGL (MAGL [1]; Hill's plot of occupancy versus plasma concentration, monkey M187) | MAGL occupancy (MAGL [1]; JW642 0.01 mg/kg i.v., Lassen's plot) | MAGL occupancy (MAGL [1]; JW642 0.3 mg/kg i.v., Lassen's plot, 0.3 mg/kg) | Kd (MAGL [2]; FCX) | Kd (MAGL [2]; HIP) | VT mean (MAGL [3]; CB) | VT mean (MAGL [3]; FCX) | VT mean (MAGL [3]; HIP) | VT (MAGL [3]; OCC) | VT mean (MAGL [3]; OCC) | VT mean (MAGL [3]; Pons) | VT (MAGL [3]; STR) | VT mean (MAGL [3]; STR) | VT mean (MAGL [3]; THA) | time of peak brain uptake after injection (MAGL [3]; monkey brain) | mean VT, upper end of range (MAGL [3]; printed as striatum) | non-displaceable distribution volume (VND) (MAGL [1]; Lassen's plot, averaged x-intercept of regression lines, monkey brain) | VND as portion of VT (MAGL [1]; pons) | parent fraction in arterial plasma [4] | Compound |
| --- | --- | --- | --- | --- | --- | --- | --- | --- | --- | --- | --- | --- | --- | --- | --- | --- | --- | --- | --- |
| 0.126 µg/mL and 0.1261 µg/mL | 20% | 94% and 93% | – | – | – | – | – | – | – | – | – | – | – | – | – | – | – | – | O=C(OC(C(F)(F)F)C(F)(F)F)N1CCN(Cc2cccc(Oc3ccccc3)c2)CC1 [JW642] |
| – | – | – | 4.18 nM | 1.09 nM | 7.17 mL/cm^3 | 11.7 mL/cm^3 | 5.95 mL/cm^3 | 11.89 mL/cm^3 | 9.96 mL/cm^3 | 4.73 mL/cm^3 | 12.51 mL/cm^3 | 9.05 mL/cm^3 | 6.36 mL/cm^3 | 5 to 15 min | 11.7 mL/cm^3 | 0.69 mL/cm^3 | 14.6% | approximately 30% | Cc1ccnc([18F])c1-c1cccc(N2C[C@H](N3CCN(C(=O)c4nccs4)CC3)CC2=O)c1 [[^18F]T-401, (4R)-1-{3-[2-[^18F]fluoro-4-methylpyridin-3-yl]phenyl}-4-[4-(1,3-thiazol-2-ylcarbonyl)piperazin-1-yl]pyrrolidin-2-one] |

— PMC8943622 (Journal of Cerebral Blood Flow & Metabolism, 2021)
